According to PMC11628833 (Acta Pharmaceutica Sinica. B, 2024):

Columns and labels:
[1] = biological target: T1, human TLR7 (Homo sapiens, UniProt Q9NYK1); assay: SEAP reporter assay in HEK-Blue hTLR7 cells; type: cell-based
T1 sequence (Q9NYK1 27-1049): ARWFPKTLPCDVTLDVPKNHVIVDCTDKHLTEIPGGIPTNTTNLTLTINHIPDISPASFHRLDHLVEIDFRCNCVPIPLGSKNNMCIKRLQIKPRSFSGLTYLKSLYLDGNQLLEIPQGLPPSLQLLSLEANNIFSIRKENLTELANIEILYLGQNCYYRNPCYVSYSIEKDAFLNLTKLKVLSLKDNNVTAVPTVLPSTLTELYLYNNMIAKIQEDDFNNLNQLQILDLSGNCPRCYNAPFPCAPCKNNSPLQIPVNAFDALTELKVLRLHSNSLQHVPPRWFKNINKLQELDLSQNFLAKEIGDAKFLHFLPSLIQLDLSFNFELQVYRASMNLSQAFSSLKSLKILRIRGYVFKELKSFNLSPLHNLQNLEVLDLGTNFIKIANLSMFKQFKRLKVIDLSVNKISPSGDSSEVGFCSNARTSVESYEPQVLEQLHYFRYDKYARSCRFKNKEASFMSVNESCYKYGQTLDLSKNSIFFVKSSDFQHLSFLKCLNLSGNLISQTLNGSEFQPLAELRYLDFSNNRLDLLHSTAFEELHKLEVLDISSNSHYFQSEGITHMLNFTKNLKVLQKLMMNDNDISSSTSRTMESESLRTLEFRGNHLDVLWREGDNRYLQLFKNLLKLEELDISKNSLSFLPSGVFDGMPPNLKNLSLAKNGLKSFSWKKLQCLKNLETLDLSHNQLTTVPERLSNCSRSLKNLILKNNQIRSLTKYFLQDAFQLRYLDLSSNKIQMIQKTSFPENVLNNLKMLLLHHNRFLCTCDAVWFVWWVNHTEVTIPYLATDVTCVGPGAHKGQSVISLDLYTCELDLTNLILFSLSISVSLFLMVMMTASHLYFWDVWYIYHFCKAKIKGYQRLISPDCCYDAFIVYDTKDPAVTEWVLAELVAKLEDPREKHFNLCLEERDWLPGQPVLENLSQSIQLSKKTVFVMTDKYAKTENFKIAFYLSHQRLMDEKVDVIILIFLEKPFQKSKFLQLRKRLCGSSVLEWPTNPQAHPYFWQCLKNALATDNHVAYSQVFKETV
Outline: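 HEK-Blue hTLR7 cells (stable human TLR7 with SEAP reporter) were plated at 5 × 10^5 cells/mL in DMEM with 10% heat-inactivated FBS. They were treated with R848 and varying test compound concentrations at 37 °C for 20–24 h. Medium was mixed with QUANTI-Blue, incubated at 37 °C for about 30 min, and read at 620 nm. R848-only = 100% activation; untreated = 0%.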

[2] = biological target: TLR4 (Homo sapiens, UniProt O00206); assay: Specificity test in HEK-Blue TLR-overexpressing cells, TLR4; type: cell-based; conditions: 5 μM S-1, HEK-Blue TLR cells, TLR-specific agonist
Chain of TLR4 (O00206 24-839): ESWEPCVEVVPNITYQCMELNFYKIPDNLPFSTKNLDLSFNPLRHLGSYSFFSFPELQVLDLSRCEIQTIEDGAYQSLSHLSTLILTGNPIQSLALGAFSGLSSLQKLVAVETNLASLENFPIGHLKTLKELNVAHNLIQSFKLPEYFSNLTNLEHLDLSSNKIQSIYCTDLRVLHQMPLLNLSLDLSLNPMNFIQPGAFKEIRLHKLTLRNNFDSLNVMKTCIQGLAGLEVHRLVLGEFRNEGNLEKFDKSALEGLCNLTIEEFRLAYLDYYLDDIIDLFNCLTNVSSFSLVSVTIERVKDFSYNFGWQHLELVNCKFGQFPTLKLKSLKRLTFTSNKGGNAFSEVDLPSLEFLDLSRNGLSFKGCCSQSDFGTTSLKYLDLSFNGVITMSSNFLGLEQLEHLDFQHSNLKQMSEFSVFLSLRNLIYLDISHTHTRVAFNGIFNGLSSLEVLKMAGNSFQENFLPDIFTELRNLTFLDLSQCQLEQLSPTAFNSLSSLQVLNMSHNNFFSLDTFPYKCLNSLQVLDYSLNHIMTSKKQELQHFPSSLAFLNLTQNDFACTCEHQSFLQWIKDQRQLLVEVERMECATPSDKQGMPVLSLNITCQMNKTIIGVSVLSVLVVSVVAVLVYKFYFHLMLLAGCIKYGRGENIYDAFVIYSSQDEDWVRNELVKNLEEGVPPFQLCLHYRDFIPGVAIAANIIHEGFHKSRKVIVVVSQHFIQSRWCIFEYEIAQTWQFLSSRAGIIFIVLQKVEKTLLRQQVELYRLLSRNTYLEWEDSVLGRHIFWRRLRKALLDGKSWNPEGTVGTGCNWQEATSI
Chain of TLR4 (Q9Y6Y9 17-160 partner limits assumed): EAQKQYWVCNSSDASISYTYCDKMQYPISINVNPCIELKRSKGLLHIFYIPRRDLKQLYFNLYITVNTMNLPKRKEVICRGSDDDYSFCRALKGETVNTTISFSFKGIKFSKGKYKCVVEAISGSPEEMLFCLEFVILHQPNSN

`O=C(c1ccc(Cl)cc1)N1CCN(c2ccc([N+](=O)[O-])c3ncccc23)CC1` [Compound S1] was tested, and the IC50 [1] was 790 ± 270 nM and the “inhibition of TLR4” value [2] was “no obvious inhibition”.
